Our source for the IC50, selectivity ratio and Ratio values is ChEMBL document CHEMBL4402517, “Rational modification of Mannich base-type derivatives as novel antichagasic compounds: Synthesis, in vitro and in vivo evaluation” (Bioorg Med Chem, 2019).

In general, IC50 refers to the concentration at which inhibition is half-maximal.

In data set [1] the test system is Trypanosoma cruzi. Nature of the data set: Antitrypanosomal activity against Trypanosoma cruzi TINF/CH/1956/Tulahuen;DTU 6 amastigote forms measured after 72 hrs by Giemsa staining based assay. It is filed as functional, organism-based. Conditions: TINF/CH/1956/Tulahuen;DTU 6, 72 h. The method in brief:
(§1)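 Vero cells (1 × 10^4/well, on coverslips) left to adhere 24 h at 37 °C, 5% CO2, then infected with trypomastigotes at MOI 10:1 for 24 h. Free parasites were removed by three PBS washes. Compounds at 3.1, 6.25, 12.5, 25 and 50 µM were incubated 72 h, and amastigotes were counted after Giemsa staining. Triplicates, two separate experiments; IC50 by nonlinear regression.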

In data set [2] the test system is Trypanosoma cruzi. Nature of the data set: Antitrypanosomal activity against bloodstream trypomastigote stage of Trypanosoma cruzi MHOM/Pe/2011/Arequipa; DTU 5 isolated from parasite infected BALB/c Albino mouse cardiac cells after 24 hrs by Neubauer chamber based cell counting method. Conditions: DTU 5, 24 h. It counts as functional, organism-based. The method in brief:
(§2)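 Bloodstream trypomastigotes were taken by cardiac puncture from infected BALB/c mice and diluted in RPMI + 10% heat-inactivated FBS. At 2 × 10^6/mL they were exposed to 3.1–50.0 µM (lower where needed) for 24 h at 37 °C, 5% CO2, and counted in a Neubauer chamber. Triplicates, at least three experiments; IC50 by nonlinear regression.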

The test system of data set [3] is Trypanosoma cruzi. As to the kind of experiment: Antitrypanosomal activity against bloodstream trypomastigote stage of Trypanosoma cruzi IRHOD/CO/2008/SN3;DTU 1 isolated from parasite infected BALB/c Albino mouse cardiac cells after 24 hrs by Neubauer chamber based cell counting method. It counts as functional, organism-based. Conditions: IRHOD/CO/2008/SN3;DTU 1, 24 h. In short, it runs like this: as §2

Data set [4] concerns Trypanosoma cruzi. Nature of the data set: Antitrypanosomal activity against Trypanosoma cruzi MHOM/Pe/2011/Arequipa;DTU 5 epimastigotes measured after 72 hrs by Neubauer hemocytometer. It counts as functional, organism-based. The settings on record: MHOM/Pe/2011/Arequipa;DTU 5, 72 h.
Data set [5] has as its system Trypanosoma cruzi. Nature of the data set: Antitrypanosomal activity against Trypanosoma cruzi TINF/CH/1956/Tulahuen;DTU 6 epimastigotes measured after 72 hrs by Neubauer hemocytometer. It counts as functional, organism-based. Conditions: TINF/CH/1956/Tulahuen;DTU 6, 72 h.
The test system of data set [6] is Trypanosoma cruzi. Nature of the data set: Antitrypanosomal activity against Trypanosoma cruzi MHOM/Pe/2011/Arequipa;DTU 5 amastigote forms measured after 72 hrs by Giemsa staining based assay. It is filed as functional, organism-based. The settings on record: MHOM/Pe/2011/Arequipa;DTU 5, 72 h. The method in brief: as §1
Data set [7] is described as follows: Selectivity index, ratio of IC50 for African green monkey Vero cells to IC50 for Trypanosoma cruzi MHOM/Pe/2011/Arequipa; DTU 5 amastigote forms. It counts as toxicity. Conditions: read-out: Selectivity Index. The method in brief: (§3)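 Vero cells (1 × 10^4/well) were infected with trypomastigotes at MOI 10:1 for 24 h and washed with PBS. They were then exposed to 3.1–50 µM for 72 h at 37 °C in 5% CO2, and amastigotes were counted after Giemsa staining. Triplicates in two determinations; nonlinear regression.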

Another data set deals with Vero. Nature of the data set: Cytotoxicity against African green monkey Vero cells measured after 72 hrs by MTT assay. It is filed as cell-based. Conditions: Chlorocebus sabaeus. In short, it runs like this: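 Log-phase Vero cells (0.8 × 10^4/well) in RPMI-1640 + 10% heat-inactivated FBS at 37 °C, 5% CO2 were exposed 72 h to serial dilutions (10.0–200.0 µM; stocks in DMSO). MTT was then added for 4 h and absorbance read. Quadruplicates, three experiments; IC50 by nonlinear regression.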

Data set [8] in a line: Selectivity index, ratio of IC50 for African green monkey Vero cells to IC50 for Trypanosoma cruzi TINF/CH/1956/Tulahuen;DTU 6 trypomastigote forms. It counts as toxicity. Conditions: read-out: Selectivity Index. In short, it runs like this:
(§4)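 Bloodstream trypomastigotes were taken from BALB/c mice by cardiac puncture and diluted in RPMI with 10% FBS at 2 × 10^6/mL. They were incubated with 3.1–50.0 µM for 24 h at 37 °C in 5% CO2 and counted in a Neubauer chamber. Triplicate, at least three experiments; nonlinear regression.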

Data set [9] deals with Trypanosoma cruzi. As to the kind of experiment: Antitrypanosomal activity against Trypanosoma cruzi IRHOD/CO/2008/SN3;DTU 1 epimastigotes measured after 72 hrs by Neubauer hemocytometer. It counts as functional, organism-based. Conditions: IRHOD/CO/2008/SN3;DTU 1, 72 h.
The nature of data set [10]: Selectivity index, ratio of IC50 for African green monkey Vero cells to IC50 for Trypanosoma cruzi IRHOD/CO/2008/SN3;DTU 1 amastigote forms. It counts as toxicity. Conditions: read-out: Selectivity Index. In short, it runs like this: as §3
The nature of data set [11]: Selectivity index, ratio of IC50 for African green monkey Vero cells to IC50 for Trypanosoma cruzi IRHOD/CO/2008/SN3;DTU 1 trypomastigote forms. It counts as toxicity. Conditions: read-out: Selectivity Index. In short, it runs like this:
as §4

Data set [12] in a line: Selectivity index, ratio of IC50 for African green monkey Vero cells to IC50 for Trypanosoma cruzi IRHOD/CO/2008/SN3;DTU 1. It counts as toxicity. The settings on record: read-out: Selectivity Index. The method in brief:
(§5)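 SI = Vero IC50 / epimastigote IC50. Vero cells were grown in RPMI-1640 with 10% FBS, seeded at 0.8 × 10^4 cells/well, exposed to 10.0–200.0 µM for 72 h, then given MTT for 4 h. Epimastigotes were grown in MTL with 10% FBS at 28 °C, 5 × 10^5/mL, exposed to 6.3–50 µM for 48 h, then resazurin for 24 h (570/600 nm). IC50s came from nonlinear regression.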

Data set [13] is described as follows: Selectivity index, ratio of IC50 for African green monkey Vero cells to IC50 for Trypanosoma cruzi TINF/CH/1956/Tulahuen;DTU 6. It counts as toxicity. The settings on record: read-out: Selectivity Index. The method in brief: as §5
Data set [14] concerns Trypanosoma cruzi. As to the kind of experiment: Antitrypanosomal activity against Trypanosoma cruzi IRHOD/CO/2008/SN3;DTU 1 amastigote forms measured after 72 hrs by Giemsa staining based assay. It counts as functional, organism-based. Conditions: IRHOD/CO/2008/SN3;DTU 1, 72 h. The method in brief: as §1
Data set [15] can be described thus: Selectivity index, ratio of IC50 for African green monkey Vero cells to IC50 for Trypanosoma cruzi MHOM/Pe/2011/Arequipa; DTU 5 trypomastigote forms. It is filed as toxicity. Conditions: read-out: Selectivity Index. The method in brief:
as §4

Data set [16] concerns Trypanosoma cruzi. Nature of the data set: Trypanocidal activity against Trypanosoma cruzi TINF/CH/1956/Tulahuen;DTU 6 trypomastigote forms infected in BALB/c albino mouse measured after 24 hrs by Neubauer chamber method. Conditions: TINF/CH/1956/Tulahuen;DTU 6, 24 h.
In data set [17] the test system is Trypanosoma cruzi. As to the kind of experiment: Trypanocidal activity against Trypanosoma cruzi trypomastigote form infected in African green monkey Vero cells measured after 48 hrs by resazurin dye based assay. It counts as functional, organism-based.
A short description of data set [18]: Selectivity index, ratio of IC50 for African green monkey Vero cells to IC50 for Trypanosoma cruzi MHOM/Pe/2011/Arequipa;DTU 5. It counts as toxicity. The settings on record: read-out: Selectivity Index. In short, it runs like this: as §5
Data set [19] can be described thus: Selectivity index, ratio of IC50 for African green monkey Vero cells to IC50 for Trypanosoma cruzi TINF/CH/1956/Tulahuen;DTU 6 amastigote forms. It is filed as toxicity. The settings on record: read-out: Selectivity Index. In short, it runs like this: as §3
For data set [20], the system named is Trypanosoma cruzi. As to the kind of experiment: Trypanocidal activity against Trypanosoma cruzi trypomastigote form infected in African green monkey Vero cells assessed as ratio of infected cells at 50 uM measured after 72 hrs by Giemsa staining based assay relative to control. It counts as functional. In short, it runs like this: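 Vero cells (1 × 10^4/well, on coverslips) were infected with trypomastigotes at MOI 10:1 for 24 h and washed three times with PBS. They were treated at 3.1, 6.25, 12.5, 25 and 50 µM for 72 h at 37 °C in 5% CO2. Infected cells were counted after Giemsa staining. Triplicates, two separate determinations.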

In the case of `COc1ccc(C(=O)CCNCCc2ccc(C(F)(F)F)cc2)cc1`, the IC50 in the data set on Trypanosoma cruzi [1] was 3.3 µM; in the data set with Trypanosoma cruzi [2] it was 3.6 µM; with Trypanosoma cruzi [3], 5.5 µM; in the data set with Trypanosoma cruzi [4], 59.7 µM; in the data set on Trypanosoma cruzi [5], 13.2 µM; in the data set with Trypanosoma cruzi [6] it was 9.1 µM. Further, the IC50 with Vero came out at 91.1 µM; with Trypanosoma cruzi [9], 13.2 µM; with Trypanosoma cruzi [14], 4.5 µM; in the data set with Trypanosoma cruzi [16], 3.5 µM; with Trypanosoma cruzi [17], 13.9 µM. In addition, the selectivity ratio worked out at 10 in data set [7]; 26.1 in data set [8]; 20.2 in data set [10]; 16.7 in data set [11]; 6.9 in [12]; 6.9 in [13]. Moreover, the selectivity ratio was found to be 25 in [15], 1.5 in data set [18] and 27.7 in [19]. Further, the Ratio with Trypanosoma cruzi [20] was 17%.
Take `COc1ccc(C(=O)CCNCCc2ccc(F)cc2)cc1`: the IC50 with Trypanosoma cruzi [4] is 35.6 µM; with Trypanosoma cruzi [5], 20.3 µM; in the data set on Vero it was 66.2 µM; in the data set on Trypanosoma cruzi [9] it was 16.9 µM. The selectivity ratio in [12] was 3.9; in data set [13], 3.3; in data set [18], 1.9.
In the case of `O=C(CCN1CCN(c2ccc(F)cc2)CC1)c1ccc(O)cc1`, the IC50 in the data set on Trypanosoma cruzi [4] was 24.4 µM; in the data set on Trypanosoma cruzi [5], 13 µM; in the data set with Vero it was 50 µM; in the data set on Trypanosoma cruzi [9] it was 10.1 µM. For the same molecule, the selectivity ratio worked out at 5 in data set [12], 3.9 in data set [13] and 2.1 in data set [18].
On to `COc1ccc(C(=O)CCNc2ccc(F)cc2)cc1`, for which the IC50 in the data set with Trypanosoma cruzi [1] stood at 6.7 µM; with Trypanosoma cruzi [2], 2.1 µM; with Trypanosoma cruzi [3] it was 3.4 µM; in the data set on Trypanosoma cruzi [4], 14.8 µM; with Trypanosoma cruzi [5] it was 14.4 µM; in the data set with Trypanosoma cruzi [6] it was 4.7 µM. Besides, the IC50 in the data set on Vero stood at 133 µM; with Trypanosoma cruzi [9], 25.4 µM; in the data set with Trypanosoma cruzi [14], 5.4 µM; with Trypanosoma cruzi [16], 2.7 µM; with Trypanosoma cruzi [17], 7.1 µM. In addition, the selectivity ratio in [7] is 27.6; in data set [8] it was 48.8; in [10] it was 24.7; in [11], 39.4; in [12], 5.2; in data set [13], 9.3. Also, the selectivity ratio was found to be 64.8 in data set [15], 9 in data set [18] and 20.1 in data set [19]. Further, the Ratio in the data set with Trypanosoma cruzi [20] turned out to be 10%.
`COc1ccc(C(=O)CCNc2ccc(Cl)cc2)cc1`: the 50% inhibitory concentration (IC50) with Trypanosoma cruzi [1] was 26.3 µM; in the data set with Trypanosoma cruzi [2] it was 13 µM; with Trypanosoma cruzi [3] it was 63 µM; in the data set with Trypanosoma cruzi [4], 18.7 µM; in the data set on Trypanosoma cruzi [5], 16.4 µM; in the data set with Trypanosoma cruzi [6] it was 7.3 µM. Also, the IC50 in the data set with Vero is 146 µM; in the data set with Trypanosoma cruzi [9], 38.4 µM; in the data set with Trypanosoma cruzi [14], 6 µM; with Trypanosoma cruzi [16], 14.2 µM; in the data set on Trypanosoma cruzi [17] it was 9 µM. Also, the selectivity ratio in data set [7] came out at 19.9; in data set [8], 10.2; in data set [10], 24.1; in [11], 2.3; in data set [12], 3.8; in data set [13] it was 8.9. Besides, the selectivity ratio in data set [15] was 11.2; in [18], 7.8; in data set [19], 5.5. In addition, in the data set with Trypanosoma cruzi [20], the Ratio is 28%.
As for `COc1ccc(C(=O)CCNCCc2ccc(Cl)cc2)cc1`, the IC50 in the data set on Trypanosoma cruzi [4] turned out to be 51.6 µM; with Trypanosoma cruzi [5], 15.2 µM; with Vero it was 53.5 µM; in the data set with Trypanosoma cruzi [9], 14.6 µM. The selectivity ratio in data set [12] turned out to be 3.7; in data set [13], 3.5; in data set [18], 1.
For the molecule `O=C(CCN1CCN(c2ccc([N+](=O)[O-])cc2)CC1)c1ccc(O)cc1`, the IC50 with Trypanosoma cruzi [4] came to 24.8 µM; with Trypanosoma cruzi [5], 43 µM; with Vero, 34.6 µM; in the data set on Trypanosoma cruzi [9] it was 13 µM. Also, the selectivity ratio is 2.7 in [12], 0.8 in [13] and 1.4 in data set [18].
As for `COc1ccc(C(=O)CCNc2ccc(C(F)(F)F)cc2)cc1`, the IC50 is 17.8 µM in the data set with Trypanosoma cruzi [4], 24.6 µM with Trypanosoma cruzi [5], 32.6 µM in the data set on Vero and 76.1 µM in the data set on Trypanosoma cruzi [9]. Also, the selectivity ratio was 0.4 in data set [12], 1.3 in data set [13] and 1.8 in data set [18].
